Data set [1] in a line: melting temperature; fluorescence melt of hairpins on a sequencing array, two-state fit, raised by 9.35 °C to match UV melts. The conditions noted are these: sodium 0.088 M. The essentials: (§1)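 Bootstrapped two-state fits yielded melting temperature and folding enthalpy for library hairpins. Cy3 fluorescence, with annealed Cy3 and quencher oligos, was imaged on a sequenced MiSeq flow cell in 50 mM Na-HEPES pH 8.0, 25 mM NaCl in 2.5 °C steps up to 60 °C, and normalised to pre-quench Cy3 and to control constructs. Four replicates were combined by inverse variance, and fitted temperatures were raised by 9.35 °C to match UV melts.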

The nature of data set [2]: folding enthalpy; higher = less favourable; fluorescence melt of hairpins on a sequencing array, two-state fit. The conditions noted are these: sodium 0.088 M. In outline: as §1

Data on 56 sequences can be found in the array DNA melting data of Ke et al. (doi:10.1101/2024.01.08.574731).

With GCGTGTGGAAACACACAC (.(((((....))))).), the Tm in data set [1] turned out to be 44.4 °C. Also, the folding enthalpy in data set [2] was -13.7 kcal/mol.

GCGTGTGGAAACATACGC ((((.((....)).)))): the Tm in data set [1] was determined as 58.8 °C. In addition, in data set [2], the folding enthalpy is -39 kcal/mol.

With GCGTGTGGACGC ((((....)))), the Tm in data set [1] was 53.9 °C. Also, the folding enthalpy in data set [2] is -13.9 kcal/mol.

Take GCGTTAACACGC ((((....)))): in data set [1], the Tm was 49.1 °C. The folding enthalpy in data set [2] is -20.1 kcal/mol.

In the case of GCGTTACCGAAAGGTCGC (((..(((....)))))), the Tm in data set [1] turned out to be 51.1 °C. In data set [2], the folding enthalpy was -25.3 kcal/mol.

On to GCGTTAGGAAACTAACAC (.(((((....))))).), for which the Tm in data set [1] came to 35.9 °C. Besides, in data set [2], the folding enthalpy is -16.2 kcal/mol.

For the sequence GCGTTAGGACGC ((((....)))), in data set [1], the Tm came to 52.9 °C. The folding enthalpy in data set [2] is -25.4 kcal/mol.

With GCGTTCACGAAAGTGCGC (((..(((....)))))), the Tm in data set [1] came to 51.4 °C. The folding enthalpy in data set [2] is -19.2 kcal/mol.

GCGTTCGAAAGAAGACGC ((((((....)))..))): the Tm in data set [1] was 46.9 °C. Besides, the folding enthalpy in data set [2] is -31.8 kcal/mol.

Turning to GCGTTCGAAAGAAGCCGC ((((((....)))..))), the Tm in data set [1] amounted to 35.9 °C. The folding enthalpy in data set [2] was -22.7 kcal/mol.

GCGTTCGAAAGAAGCGC ((((((....))).))): the Tm in data set [1] was 52.5 °C. For the same sequence, the folding enthalpy in data set [2] is -28.8 kcal/mol.

For the sequence GCGTTCGGAAACGAACAC (.(((((....))))).), the Tm in data set [1] is 45.5 °C. For the same sequence, the folding enthalpy in data set [2] is -13.7 kcal/mol.

Take GCGTTCGTACGC ((((....)))): the Tm in data set [1] turned out to be 58.3 °C. For the same sequence, the folding enthalpy in data set [2] was -22.1 kcal/mol.

Regarding GCGTTCTACGC ((((...)))), the Tm in data set [1] is 58.2 °C. For the same sequence, in data set [2], the folding enthalpy is -22.5 kcal/mol.

In the case of GCGTTCTCGAAAGAGCGC (((..(((....)))))), the Tm in data set [1] was 51.1 °C. Further, the folding enthalpy in data set [2] was -34.3 kcal/mol.

Take GCGTTCTTACGC ((((....)))): the Tm in data set [1] was found to be 52.8 °C. The folding enthalpy in data set [2] was -27 kcal/mol.

As to GCGTTGCGAAAGCGAAGC ((.(.((....)).).)), the Tm in data set [1] amounted to 54 °C. Further, the folding enthalpy in data set [2] is -20.4 kcal/mol.

GCGTTGGCACGC ((((....)))): the Tm in data set [1] is 50 °C. In addition, in data set [2], the folding enthalpy is -17.2 kcal/mol.

As to GCGTTGGGAAACCAACAC (.(((((....))))).), the Tm in data set [1] is 42.5 °C. In data set [2], the folding enthalpy was -14.4 kcal/mol.

With GCGTTGGGAAACTAGCGC (((.(.(....).).))), in data set [1], the Tm is 47.9 °C. Moreover, the folding enthalpy in data set [2] was -35.9 kcal/mol.

Consider GCGTTGGGACGC ((((....)))), for which, in data set [1], the Tm came out at 55.2 °C. In data set [2], the folding enthalpy is -24.9 kcal/mol.

Consider GCGTTTATACGC ((((....)))), for which, in data set [1], the Tm is 55.7 °C. Moreover, the folding enthalpy in data set [2] is -27.7 kcal/mol.

With GCGTTTCGAAAGAAGCGC (((.(((....))).))), the Tm in data set [1] was 63.1 °C. The folding enthalpy in data set [2] is -37.9 kcal/mol.

Regarding GCGTTTCTACGC ((((....)))), in data set [1], the Tm turned out to be 53.8 °C. Besides, the folding enthalpy in data set [2] is -23.3 kcal/mol.

As for GCGTTTGAAAAAACGC ((((((....)))))), in data set [1], the Tm is 65.9 °C. Also, the folding enthalpy in data set [2] is -32.1 kcal/mol.

As to GCGTTTGACGC ((((...)))), in data set [1], the Tm turned out to be 57.1 °C. In data set [2], the folding enthalpy was -18.3 kcal/mol.

On to GCGTTTGGAAACAGATGC ((.(.((....)).).)), for which, in data set [1], the Tm was 30.1 °C. The folding enthalpy in data set [2] is -17.6 kcal/mol.

In the case of GCGTTTGGAAACGAATGC ((.((.(....).)).)), in data set [1], the Tm came out at 36 °C. Moreover, in data set [2], the folding enthalpy is -25.5 kcal/mol.

For GCGTTTTCACGC ((((....)))), the Tm in data set [1] came out at 54.2 °C. For the same sequence, in data set [2], the folding enthalpy is -24.6 kcal/mol.

Turning to GCGTTTTTACGC ((((....)))), the Tm in data set [1] was 55.2 °C. Further, the folding enthalpy in data set [2] was -26.9 kcal/mol.

As for GCTAAACGAAAGTTCAGC (((.(((....))).))), in data set [1], the Tm was 41.4 °C. The folding enthalpy in data set [2] was -28.7 kcal/mol.

With GCTAAAGGAAACCTTAGC (((((.(....).))))), the Tm in data set [1] came to 37.1 °C. In addition, the folding enthalpy in data set [2] is -25.8 kcal/mol.

For the sequence GCTAAAGGAAACTTTAGC (((((((....))))))), in data set [1], the Tm stood at 53.7 °C. For the same sequence, the folding enthalpy in data set [2] was -37.4 kcal/mol.

Take GCTAACGAAAGTTAGC ((((((....)))))): the Tm in data set [1] was determined as 66.8 °C. Moreover, the folding enthalpy in data set [2] was -35.1 kcal/mol.

With GCTAACGAAAGTTCTAGC ((((((....)))..))), the Tm in data set [1] was 28.8 °C. Moreover, the folding enthalpy in data set [2] is -11.4 kcal/mol.

GCTAACGAAAGTTTAAGC ((((((....)))..))): in data set [1], the Tm was 35.5 °C. Further, in data set [2], the folding enthalpy was -19 kcal/mol.

As to GCTAACGAAAGTTTAGC ((((((....))).))), in data set [1], the Tm was 46.9 °C. Also, the folding enthalpy in data set [2] was -24.2 kcal/mol.

In the case of GCTAACGGAAACATTAGC (((((.(....).))))), the Tm in data set [1] stood at 32.9 °C. Also, the folding enthalpy in data set [2] was -23.1 kcal/mol.

In the case of GCTAAGCGAAAGCATGGC ((.(.((....)).).)), the Tm in data set [1] was 39.7 °C. Further, the folding enthalpy in data set [2] was -20.1 kcal/mol.

GCTAAGCGAAAGCCTCGC ((.(.((....)).).)): in data set [1], the Tm came to 29 °C. Besides, the folding enthalpy in data set [2] is -10.7 kcal/mol.

On to GCTAAGCGAAAGCCTTGC ((.(.((....)).).)), for which, in data set [1], the Tm is 34.6 °C. Also, the folding enthalpy in data set [2] was -13.1 kcal/mol.

On to GCTAAGCGAAAGCGAAGC (((..((....))..))), for which the Tm in data set [1] is 63 °C. Moreover, the folding enthalpy in data set [2] is -26.7 kcal/mol.

As for GCTAAGCGAAAGCGGAGC (((..((....))..))), the Tm in data set [1] turned out to be 57.2 °C. The folding enthalpy in data set [2] is -20.3 kcal/mol.

On to GCTAAGCGAAAGCGTGGC ((.(.((....)).).)), for which the Tm in data set [1] came to 57.1 °C. The folding enthalpy in data set [2] was -16.1 kcal/mol.

Turning to GCTAAGCGAAAGCTCGGC ((..(((....)))..)), the Tm in data set [1] worked out at 39.7 °C. The folding enthalpy in data set [2] is -19.7 kcal/mol.

GCTAAGCGAAAGCTCTGC ((..(((....)))..)): the Tm in data set [1] stood at 31.4 °C. Besides, the folding enthalpy in data set [2] was -15.8 kcal/mol.

On to GCTAAGCGAAAGCTGCGC ((..(((....)))..)), for which, in data set [1], the Tm is 58.3 °C. Besides, in data set [2], the folding enthalpy is -21.1 kcal/mol.

Regarding GCTAAGCGAAAGCTGGGC ((..(((....)))..)), the Tm in data set [1] came out at 52.9 °C. Moreover, the folding enthalpy in data set [2] is -17.7 kcal/mol.

With GCTAAGGGAAACCTTGGC ((.((((....)))).)), the Tm in data set [1] came to 47.6 °C. Further, the folding enthalpy in data set [2] is -29.4 kcal/mol.

Consider GCTAAGGGAAACTTTAGC (((((.(....).))))), for which the Tm in data set [1] worked out at 37.9 °C. Moreover, the folding enthalpy in data set [2] is -21.1 kcal/mol.

As to GCTACAACGAAAGTTAGC (((..(((....)))))), the Tm in data set [1] is 33.4 °C. The folding enthalpy in data set [2] is -18.6 kcal/mol.

Consider GCTACACCGAAAGGTAGC (((..(((....)))))), for which, in data set [1], the Tm came to 47.1 °C. Also, the folding enthalpy in data set [2] was -22.7 kcal/mol.

On to GCTACAGAAATGTAGC ((((((....)))))), for which, in data set [1], the Tm is 55.4 °C. In data set [2], the folding enthalpy was -33.1 kcal/mol.

For the sequence GCTACAGCGAAAGCTAGC (((..(((....)))))), in data set [1], the Tm stood at 44.5 °C. For the same sequence, the folding enthalpy in data set [2] was -16.3 kcal/mol.

For GCTACAGGAAACTGCAGC (((.(((....))).))), the Tm in data set [1] worked out at 44.5 °C. In data set [2], the folding enthalpy was -28.3 kcal/mol.

Take GCTACCACGAAAGTGAGC (((..(((....)))))): in data set [1], the Tm turned out to be 33.3 °C. Further, the folding enthalpy in data set [2] is -15.3 kcal/mol.
